B1: Osa-1-4 twister ribozyme (parent)
chain: CCGCCUAACACUGCCAAUGCCGGUCCCAAGCCCGGAUAAAAGUGGAGGGGGCGG

The values that follow come from the RNAGym collection of RNA variant scans (doi:10.1002/anie.201605470).

In the data set the parent is B1. Put plainly: self-cleavage, relative activity (ratio to wild type); higher = more cleavage; co-transcriptional. The procedure, abridged:
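Values are relative activity: the fraction cleaved, normalised to wild type. A doped DNA template for a 54-nucleotide twister ribozyme from Oryza sativa had 97 % wild-type base and 1 % of each other base at the 48 positions downstream of the cleavage site. The RNA was transcribed in vitro for 2 h at 37 °C so that it could cleave itself co-transcriptionally, then sequenced deeply, with cleavage status scored from the presence or absence of upstream sequence in reads.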
Turning to CCGCCUAACAUUGCCAAUGCCGGUCCCAAGCCCGGAUAAAAGUGGAGGGGGCCG [C11U G53C], the self-cleavage stood at 0.07.
On to CCGCCUAACAUUGCCAAUGCCGGUCCCAAGCCCGGAUAAAAGUGGAGGGGGCUG [C11U G53U], for which the self-cleavage was found to be 0.14.
The figure for CCGCCUAACAUUGCCAAUGCCGGUCCCAAGCCCGGAUAAAAGUGGAGGGGGCAG [C11U G53A] is 0.62; for CCGCCUAACAUUGCCAAUGCCGGUCCCAAGCACGGAUAAAAGUGGAGGGGGCGG [C11U C32A] it is 0.06; for CCGCCUAACAUUGCCAAUGCCGGUCCCAAGCGCGGAUAAAAGUGGAGGGGGCGG [C11U C32G] it is 0.08.
In the case of CCGCCUAACAUUGCCAAUGCCGGUCCCAAGCUCGGAUAAAAGUGGAGGGGGCGG [C11U C32U], the self-cleavage was found to be 0.07.
Then CCGCCUAACAUUGCCAAUGCUGGUCCCAAGCCCGGAUAAAAGUGGAGGGGGCGG [C11U C21U], with 0.91; and CCGCCUAACAUUGCCAAUGCAGGUCCCAAGCCCGGAUAAAAGUGGAGGGGGCGG [C11U C21A], with 0.29; and CCGCCUAACAUUGCCAAUGCGGGUCCCAAGCCCGGAUAAAAGUGGAGGGGGCGG [C11U C21G], with 0.11.
Then CCGCCUAACAUUACCAAUGCCGGUCCCAAGCCCGGAUAAAAGUGGAGGGGGCGG [C11U G13A], with 0.05; and CCGCCUAACAUUCCCAAUGCCGGUCCCAAGCCCGGAUAAAAGUGGAGGGGGCGG [C11U G13C], with 0.04.
In the case of CCGCCUAACAUUUCCAAUGCCGGUCCCAAGCCCGGAUAAAAGUGGAGGGGGCGG [C11U G13U], the self-cleavage turned out to be 0.04.
Then CCGCCUAACAUUGCCAAUGCCGGUCCCAAGCCCGGAUAAAAGCGGAGGGGGCGG [C11U U43C], with 0.26; and CCGCCUAACAUUGCCAAUGCCGGUCCCAAGCCCGGAUAAAAGAGGAGGGGGCGG [C11U U43A], with 0.62; and CCGCCUAACAUUGCCAAUGCCGGUCCCAAGCCCGGAUAAAAGGGGAGGGGGCGG [C11U U43G], with 0.2.
The figure for CCGCCUAACAUUGCCAAUGCCAGUCCCAAGCCCGGAUAAAAGUGGAGGGGGCGG [C11U G22A] is 0.59.
The figure for CCGCCUAACAUUGCCAAUGCCCGUCCCAAGCCCGGAUAAAAGUGGAGGGGGCGG [C11U G22C] is 0.04; for CCGCCUAACAUUGCCAAUGCCUGUCCCAAGCCCGGAUAAAAGUGGAGGGGGCGG [C11U G22U] it is 0.22.
Take CCGCCUAACAUUGCCAAUGCCGGCCCCAAGCCCGGAUAAAAGUGGAGGGGGCGG [C11U U24C]: the self-cleavage was 0.1.
Take CCGCCUAACAUUGCCAAUGCCGGGCCCAAGCCCGGAUAAAAGUGGAGGGGGCGG [C11U U24G]: the self-cleavage was determined as 0.06.
Then CCGCCUAACAUUGCCAAUGCCGGACCCAAGCCCGGAUAAAAGUGGAGGGGGCGG [C11U U24A], with 0.06; and CCGCCUAACACAGCCAAAGCCGGUCCCAAGCCCGGAUAAAAGUGGAGGGGGCGG [U12A U18A], with 0.91.
The figure for CCGCCUAACACAGCCAACGCCGGUCCCAAGCCCGGAUAAAAGUGGAGGGGGCGG [U12A U18C] is 0.76; for CCGCCUAACAUUGCCAAUGCCGGUCCCAAGCCCGGAUAAAAGUGGAGGGGCCGG [C11U G51C] it is 0.05.
Then CCGCCUAACAUUGCCAAUGCCGGUCCCAAGCCCGGAUAAAAGUGGAGGGGUCGG [C11U G51U], with 0.12; and CCGCCUAACAUUGCCAAUGCCGGUCCCAAGCCCGGAUAAAAGUGGAGGGGACGG [C11U G51A], with 0.34.
In the case of CCGCCUAACAUUGCCAAUGCCGGUCCCAAGCCCGGAUAAAAGUGGAGGGAGCGG [C11U G50A], the self-cleavage came to 0.44.
Then CCGCCUAACAUUGCCAAUGCCGGUCCCAAGCCCGGAUAAAAGUGGAGGGUGCGG [C11U G50U], with 0.88; and CCGCCUAACAUUGCCAAUGCCGGUCCCAAGCCCGGAUAAAAGUGGAGGGCGCGG [C11U G50C], with 0.72; and CCGCCUAACAUUGCCAAUGCCGGUCCCAAGCCCGGAUAAAAGUGGAGGCGGCGG [C11U G49C], with 0.08.
Then CCGCCUAACAUUGCCAAUGCCGGUCCCAAGCCCGGAUAAAAGUGGAGGAGGCGG [C11U G49A], with 0.09.
Then CCGCCUAACAUUGCCAAUGCCGGUCCCAAGCCCGGAUAAAAGUGGAGGUGGCGG [C11U G49U], with 0.09.
Take CCGCCUAACACAGCCAAUGCCGGUCCCAAGCCCGGAUAAAAGUGGAGGGGGCGG [U12A]: the self-cleavage stood at 0.99.
Regarding CCGCCUAACAUAGCCAAUGCCGGUCCCAAGCCCGGAUAAAAGUGGAGGGGGCGG [C11U U12A], the self-cleavage was determined as 0.6.
Then CCGCCUAACAUGGCCAAUGCCGGUCCCAAGCCCGGAUAAAAGUGGAGGGGGCGG [C11U U12G], with 0.37.
Then CCGCCUAACAUCGCCAAUGCCGGUCCCAAGCCCGGAUAAAAGUGGAGGGGGCGG [C11U U12C], with 0.47.
Then CCGCCUAACAUUGCCAACGCCGGUCCCAAGCCCGGAUAAAAGUGGAGGGGGCGG [C11U U18C], with 0.71; and CCGCCUAACAUUGCCAAGGCCGGUCCCAAGCCCGGAUAAAAGUGGAGGGGGCGG [C11U U18G], with 0.7.
With CCGCCUAACAUUGCCAAAGCCGGUCCCAAGCCCGGAUAAAAGUGGAGGGGGCGG [C11U U18A], the self-cleavage was found to be 0.85.
As to CCGCCUAACAUUGCCAAUGCCGGUGCCAAGCCCGGAUAAAAGUGGAGGGGGCGG [C11U C25G], the self-cleavage was 0.05.
Then CCGCCUAACAUUGCCAAUGCCGGUACCAAGCCCGGAUAAAAGUGGAGGGGGCGG [C11U C25A], with 0.08; and CCGCCUAACAUUGCCAAUGCCGGUUCCAAGCCCGGAUAAAAGUGGAGGGGGCGG [C11U C25U], with 0.52; and CCGCCUAACAUUGCCAAUGCCGGUCCCAAGCCCGAAUAAAAGUGGAGGGGGCGG [C11U G35A], with 0.65.
The figure for CCGCCUAACAUUGCCAAUGCCGGUCCCAAGCCCGCAUAAAAGUGGAGGGGGCGG [C11U G35C] is 0.18; for CCGCCUAACAUUGCCAAUGCCGGUCCCAAGCCCGUAUAAAAGUGGAGGGGGCGG [C11U G35U] it is 0.69; for CCGCCUAACAUUGCCAAUGCCGGUCCCAAGCCCGGAUAAAAGUGGAGAGGGCGG [C11U G48A] it is 0.07.
Then CCGCCUAACAUUGCCAAUGCCGGUCCCAAGCCCGGAUAAAAGUGGAGUGGGCGG [C11U G48U], with 0.05.
As for CCGCCUAACAUUGCCAAUGCCGGUCCCAAGCCCGGAUAAAAGUGGAGCGGGCGG [C11U G48C], the self-cleavage came to 0.06.
